Tested on: MS2 coat protein
Assay: apparent Kd, MS2 coat protein; higher = weaker binding; RNA-MaP array; FMN 200 µM where present
Outline: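 Two titrations, one without ligand and one with constant ligand, were run with SNAP-549-labelled MS2 coat protein from 0.7 or 1.5 nM, doubling to 3 µM. The targets were designs transcribed by stalled E. coli RNA polymerase on Illumina sequencing-chip clusters, in 100 mM Tris-HCl pH 7.5, 80 mM KCl, 4 mM MgCl2, BSA, DTT, yeast tRNA and Tween-20. The apparent Kd is the median of filtered per-cluster binding-curve fits, with green signal normalised to red-channel RNA signal and control-cluster median Fmax.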

[1] = designed as: ON switch for flavin mononucleotide, no ligand
[2] = ligand present: flavin mononucleotide, designed as: ON switch for flavin mononucleotide
[3] = designed as: OFF switch for flavin mononucleotide, no ligand
[4] = ligand present: flavin mononucleotide, designed as: OFF switch for flavin mononucleotide

Sequence | apparent Kd [1] [µM] | apparent Kd [2] [µM] | apparent Kd [3] [µM] | apparent Kd [4] [µM]
UUUAUUAAUUAGAAGGCAUGAUGAAUUACAAUAGACAUGAGGAUCACCCAUGUGUAUUCAUGUCAUGAGGAUAUAGUCAUAUAU | 0.0103 | 0.00727 | – | –
UUUAUUUAGGCAGGAUAUACAUGUAUAUAUAUUUCUUUAUAUAUUAUUACAUGAGGAUCACCCAUGUAGAAGGGCCUUAUUAUA | – | – | 0.0693 | 0.0889
UUUCCGCGAGGAUAUGCGGGUUGUGCUUUUCAUUUCUUAUAACAUGAGGAUCACCCAUGUAGAAGGUGCUUCUU | – | – | 0.151 | 0.144
UUUCUCGUUGUGAGGAUAUCGUUUUUGUCUCGGAUCGAGAAGGCACAUGAGGAUCACCCAUGUUUGUUGUGGUU | – | – | 0.0851 | 0.103
UUUCUUGAUGUCAGGAUAUCGGGCACAAAAUCUAACGAGAAGGGACAUGAGGAUCACCCAUGUACGUUUUUGGG | – | – | 0.0929 | 0.249
UUUGAGUUCCGAGGCCGCGAGUUCACAGAAGGCAUUAUUACAUGAGGAUCACCCAUGUGGGUACAUGAGGAUAUGUGAUAUGCG | 0.0208 | 0.00655 | – | –
UUUGCAUUCCGAGGAUAUUCAUUUAUUGUCUUCACAUGAGGAUCACCCAUGUGGCGCUUGCGCCGGGAGAAGGCGGUUUGCUUU | 0.0217 | 0.0249 | – | –
UUUGGGUGGCUGGAGGAUAUCCUUGUUGUUACAUGAGGAUCACCCAUGUGCCGCGCGGUUCGCGAGGAGAAGGCUGGCGGCCGUU | 0.331 | 0.0613 | – | –
UUUGGGUGGCUGGAGGAUAUUCGAGUGGUAACAUGAGGAUCACCCAUGUGUCGCGCGGUACACGAGGAGAAGGCUGGCGGCCGUU | 0.0565 | 0.0189 | – | –
UUUGUGUCAGGAUAUCGGGCCAGCAAUACGGUAUGUGGGCACGAGAAGGGACAUGAGGAUCACCCAUGUGCCUU | – | – | 0.0148 | 0.0164
UUUGUUUAUGCAGGAUAUUGUAUUUUAUUACAUCAAGAAGGGCAUUACAUGAGGAUCACCCAUGUUAUCUUAUGGUUAACUAGU | – | – | 0.0208 | 0.0213
UUUGUUUAUGUGAGGAUAUACUGUUUGUUUUGUUUGUAGAAGGUACAUGAGGAUCACCCAUGUUUUGUUUUUUU | – | – | 0.0228 | 0.0205
UUUUAACAUGAGGAUCACCCAUGUGAGGAUAUCGAAAUUUAUAUUAAUAUUUAUUAAUCGAGAAGGCACAUUUU | – | – | 0.0937 | 0.122
UUUUAACAUGAGGAUCACCCAUGUGAGGAUAUCGAAAUUUAUAUUAAUAUUUUUAUUUCGAGAAGGCACAUUUU | – | – | 0.144 | 0.166
UUUUAACAUGAGGAUCACCCAUGUGAGGAUAUCGAAAUUUAUAUUUAUAUUAAUAAUACGAGAAGGCACAUUUU | – | – | 0.063 | 0.0869
UUUUAACAUGAGGAUCACCCAUGUGAGGAUAUCGUAUUUUUUAUUAAUAUUAAUAAAACGAGAAGGCACAUUUU | – | – | 0.0955 | 0.0973
UUUUAACAUGAGGAUCACCCAUGUGAGGAUAUCGUUAUUUAUAUUAAUAUUAAUAAAACGAGAAGGCACAUUUU | – | – | 0.112 | 0.141
UUUUACAUAGGAUAUAGUUGCUUUUACAUGAGGAUCACCCAUGUCUCUCCUCUCUCUCUUCUAGAAGGAUGUUUCU | – | – | 0.0547 | 0.0465
UUUUACCGAGGAUAUACAUAUAAAUAAUAAUCCUCAUUAUUACAUGAGGAUCACCCAUGUAGAAGGCGGAUUUU | – | – | 0.0892 | 0.0668
UUUUAGGCAGGAUAUACAUGAGGAUCACCCAUGUAAAUUUUUCGUUUAACUUGAAUGUGUAGAAGGGCCAUAUU | – | – | 0.0205 | 0.0214
UUUUAUGUCAAAGGAUAUAUAAAUAAAUUUAUAACAUGAGGAUCACCCAUGUACUUUAGUAUGAGGUAGAAGGUUGAUAAGAGA | 0.0354 | 0.0233 | – | –
UUUUGUUUACAAGGAUAUCAAUUAUUUAUACUUCCUACAUGAGGAUCACCCAUGUUUUUAUAUUUUGAGAAGGUGUAAUGUCGG | 0.0404 | 0.039 | – | –
UUUUUACAUGAGGAUCACCCAUGUGAGGAUAUGGAUUCGCUGGCCGUAGCCAGUGGAUCCAGAAGGCGCGUGAU | – | – | 0.09 | 0.175
UUUUUAUUUGUAGGAUAUGGAGACAUGAGGAUCACCCAUGUAUGAUAAGCUAAAUUAUGCUGUGGCCAGAAGGAUAUUAUUUUU | 0.0439 | 0.0497 | – | –
UUUUUGUGAGGAUAUCAGUAGUAAAUAAAUAAAAUUACUACUGAGAAGGCACAUGAGGAUCACCCAUGUUUUUU | – | – | 0.0404 | 0.0951
UUUUUUCCUCAUGUACAUGAGGAACAUGAGGAUCACCCAUGUAGAAGGAUUUCCCUUAAAUUAAGAUAGGAUAUACAUAUAUUU | – | – | 0.087 | 0.0705
UUUUUUUUUGUGAGGAUAUACUUUUUUUUUUUUUUGUAGAAGGCACAUGAGGAUCACCCAUGUUUUUUUUUCUC | – | – | 0.0117 | 0.0114

From the EternaBench riboswitch data
